Laboratory results reported in ChEMBL document CHEMBL1629545, “A morpholino oligomer targeting highly conserved internal ribosome entry site sequence is able to inhibit multiple species of picornavirus” (Antimicrob Agents Chemother, 2008).

What was measured:
[1] = tested on: Vero; assay: Cytotoxicity against African green monkey Vero cells at 10 uM after 24 hrs by MTS assay; type: cell-based; conditions: chlorocebus sabaeus
[2] = tested on: HeLa; assay: Cytotoxicity against human HeLa cells at 1 to 10 uM after 24 hrs by MTS assay; type: cell-based
In short: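 HeLa cells at ~80% confluence, uninfected, exposed to 1–100 μM PPMO or water (mock) in serum-free DMEM-F-12 (1:1) for 24 h. MTS reagent was added for 4 h and absorbance read at 492 nm. Viability was expressed as percent of water-treated cells (set to 100%), averaged over 12 wells.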

[3] = tested on: SK-N-MC; assay: Cytotoxicity against human SK-N-MC cell at 10 uM after 24 hrs by MTS assay; type: cell-based
[4] = tested on: Poliovirus 1; assay: Antiviral activity against Human poliovirus type 1 infected in Human HeLa cells assessed as log reduction in viral titer at 5 uM measured after 24 hrs post infection by plaque assay; type: functional, organism-based
In short: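 Nearly confluent HeLa cells were infected 1 h with a clinical PV1 isolate (passaged once in Vero and once in HeLa) at MOI 0.05. Inoculum was replaced by medium with 10% calf serum containing PPMO (2.5 or 5 μM) or water, at 37°C. Supernatant titre at 24 h p.i. was measured by plaque assay with 36 h plaque development.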

[5] = tested on: rhinovirus B14; assay: Antiviral activity against Human rhinovirus type 14 infected in Human HeLa cell assessed as log reduction in viral titer at 5 uM measured after 48 hrs post infection by plaque assay; type: functional, organism-based
In short: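 HRV14 from an infectious clone was used to infect nearly confluent HeLa cells for 1 h at MOI 0.03. Cells were then kept in 10% calf serum medium with PPMO or water at 34°C. Supernatant titre at 48 h p.i. was measured by plaque assay at 34°C with 72 h plaque development. Two experiments were averaged.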

Compound: Cc1cn([C@H]2CN(P(=O)(OC[C@@H]3CN(P(=O)(OC[C@@H]4CNC[C@H](n5cnc6c(=O)[nH]c(N)nc65)O4)N(C)C)C[C@H](n4cnc5c(N)ncnc54)O3)N(C)C)C[C@@H](COP(=O)(N(C)C)N3C[C@@H](COP(=O)(N(C)C)N4C[C@@H](COP(=O)(N(C)C)N5C[C@@H](COP(=O)(N(C)C)N6C[C@@H](COP(=O)(N(C)C)N7C[C@@H](COP(=O)(N(C)C)N8C[C@@H](COP(=O)(N(C)C)N9C[C@@H](COP(=O)(N(C)C)N%10C[C@@H](COP(=O)(N(C)C)N%11C[C@@H](COP(=O)(N(C)C)N%12C[C@@H](COP(=O)(N(C)C)N%13C[C@@H](COP(=O)(N(C)C)N%14C[C@@H](COP(=O)(N(C)C)N%15C[C@@H](COP(=O)(N(C)C)N%16C[C@@H](COP(=O)(N(C)C)N%17C[C@@H](COP(=O)(N(C)C)N%18C[C@@H](COP(=O)(N(C)C)N%19C[C@@H](COP(=O)(N(C)C)N%20C[C@@H](COP(=O)(N(C)C)N%21C[C@@H](COP(=O)(N(C)C)N%22C[C@@H](COP(=O)(N(C)C)N%23C[C@@H](COP(=O)(N(C)C)N%24CCN(C(=O)[C@H](CS)NC(=O)[C@H](Cc%25ccccc%25)NC(=O)[C@H](Cc%25ccccc%25)NC(=O)[C@H](CCCNC(=N)N)NC(=O)[C@H](CCCNC(=N)N)NC(=O)[C@H](CCCNC(=N)N)NC(=O)[C@H](CCCNC(=N)N)NC(=O)[C@H](CCCNC(=N)N)NC(=O)[C@H](CCCNC(=N)N)NC(=O)[C@H](CCCNC(=N)N)NC(=O)[C@H](CCCNC(=N)N)NC(=O)[C@@H](N)CCCNC(=N)N)CC%24)O[C@@H](n%24cnc%25c(=O)[nH]c(N)nc%25%24)C%23)O[C@@H](n%23cnc%24c(N)ncnc%24%23)C%22)O[C@@H](n%22cnc%23c(=O)[nH]c(N)nc%23%22)C%21)O[C@@H](n%21cnc%22c(N)ncnc%22%21)C%20)O[C@@H](n%20cnc%21c(N)ncnc%21%20)C%19)O[C@@H](n%19cnc%20c(N)ncnc%20%19)C%18)O[C@@H](n%18ccc(N)nc%18=O)C%17)O[C@@H](n%17cnc%18c(N)ncnc%18%17)C%16)O[C@@H](n%16ccc(N)nc%16=O)C%15)O[C@@H](n%15cnc%16c(=O)[nH]c(N)nc%16%15)C%14)O[C@@H](n%14cnc%15c(=O)[nH]c(N)nc%15%14)C%13)O[C@@H](n%13cnc%14c(N)ncnc%14%13)C%12)O[C@@H](n%12ccc(N)nc%12=O)C%11)O[C@@H](n%11cnc%12c(N)ncnc%12%11)C%10)O[C@@H](n%10ccc(N)nc%10=O)C9)O[C@@H](n9ccc(N)nc9=O)C8)O[C@@H](n8ccc(N)nc8=O)C7)O[C@@H](n7cnc8c(N)ncnc87)C6)O[C@@H](n6cnc7c(N)ncnc76)C5)O[C@@H](n5cnc6c(N)ncnc65)C4)O[C@@H](n4cnc5c(=O)[nH]c(N)nc54)C3)O2)c(=O)[nH]c1=O (stereo not given in full)
- Activity [1]: Non-toxic
- Activity [2]: Non-toxic
- Activity [3]: Non-toxic
- FC [4]: 2
- FC [5]: 2
